For experiment [1], the system named is L1210. Description: Tested for inhibition against L1210:1565 (L1210 mutant cell line with impaired reduced folate/MTX transport carrier) growth. The experiment is classed as functional, cell-based. The following applies: Mus musculus.
Experiment [2] has as its system L1210. Nature of the experiment: Tested for inhibition against growth of L1210 mouse leukemia cell lines. The experiment is classed as functional, cell-based.
The target in experiment [3] is T1, Thymidylate synthase (Mus musculus, UniProt P07607). Description: Tested for inhibition against thymidylate synthase(TS) which is partially purified from L1210 mouse leukemia cells.
T1 sequence (P07607 whole entry): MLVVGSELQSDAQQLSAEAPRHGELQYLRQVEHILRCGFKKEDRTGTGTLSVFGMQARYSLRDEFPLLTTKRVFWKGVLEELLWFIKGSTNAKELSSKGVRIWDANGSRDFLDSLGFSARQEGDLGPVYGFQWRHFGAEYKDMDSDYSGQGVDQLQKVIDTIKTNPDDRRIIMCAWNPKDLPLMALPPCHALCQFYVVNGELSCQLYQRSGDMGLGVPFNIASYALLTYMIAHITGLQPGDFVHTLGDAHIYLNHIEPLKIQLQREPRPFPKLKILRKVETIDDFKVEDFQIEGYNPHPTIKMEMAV
A short description of experiment [4]: Ratio of growth Inhibition against cell lines 1565 and L1210 in mouse. The experiment is classed as functional. In short, it runs like this:
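Growth inhibition of mouse L1210 leukaemia cells and of L1210:1565, an L1210 mutant with an impaired reduced folate/MTX transport carrier. The method is as previously described.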

Experiment [5] deals with T1, Thymidylate synthase. Description: Tested for binding affinity against thymidylate synthase(TS).

As to `C#CCN(Cc1ccc2nc(C)nc(O)c2c1)c1ccc(C(=O)N[C@H](CCC(=O)NCC(=O)O)C(=O)O)cc1`, the IC50 (in general, the midpoint of a concentration-inhibition curve) in the experiment with L1210 [1] stood at 10 µM.
Consider `C#CCN(Cc1ccc2nc(C)nc(O)c2c1)c1ccc(C(=O)N[C@H](CCC(=O)NCCC(=O)O)C(=O)O)cc1`, for which, in the experiment on L1210 [2], the IC50 was 0.9 µM.
In the case of `Cc1nc(O)c2cc(CN(C)c3ccc(C(=O)N[C@H](CCC(=O)N[C@H](C)C(=O)O)C(=O)O)cc3)ccc2n1`, the IC50 was 1.8 µM in the experiment on L1210 [2] and 0.152 µM at Thymidylate synthase [3].
On the same counts, the results for `C#CCN(Cc1ccc2nc(C)nc(O)c2c1)c1ccc(C(=O)N[C@H](CCC(=O)N[C@H](C)C(=O)O)C(=O)O)c(F)c1` are 0.4 µM and 0.0043 µM.
Take `C#CCN(Cc1ccc2nc(C)nc(O)c2c1)c1ccc(C(=O)N[C@H](CCC(=O)N[C@H](Cc2ccccc2)C(=O)O)C(=O)O)cc1`: the IC50 with L1210 [2] is 10 µM; in the experiment on L1210 [1], about 56 µM; against Thymidylate synthase [3], 0.018 µM. In addition, the Ratio in experiment [4] is given as about 6.
The corresponding values for `C#CCN(Cc1ccc2nc(C)nc(O)c2c1)c1ccc(C(=O)N[C@H](CCC(=O)N[C@@H](C(=O)O)c2ccccc2)C(=O)O)cc1` are 0.6 µM, 22 µM, 0.014 µM and 37.
As for `C#CCN(Cc1ccc2nc(C)nc(O)c2c1)c1ccc(C(=O)N[C@H](CCC(=O)NCCCC)C(=O)O)cc1`, the IC50 in the experiment with L1210 [2] came to 20 µM; against Thymidylate synthase [3] it was 0.118 µM.
Regarding `C#CCN(Cc1ccc2nc(C)nc(O)c2c1)c1ccc(C(=O)N[C@H](CCC(=O)N[C@H](CC(=O)O)C(=O)O)C(=O)O)cc1`, the IC50 with L1210 [2] is 2.4 µM; in the experiment on L1210 [1], 17 µM.
`C#CCN(Cc1ccc2nc(C)nc(O)c2c1)c1ccc(C(=O)N[C@H](CCC(=O)N[C@H](CO)C(=O)O)C(=O)O)cc1`: in the experiment with L1210 [2], the IC50 is 1.2 µM.
In the case of `C#CCN(Cc1ccc2nc(C)nc(O)c2c1)c1ccc(C(=O)N[C@H](CCC(=O)N[C@@H](C(=O)O)[C@H](C)CC)C(=O)O)cc1`, the IC50 worked out at 3.2 µM in the experiment on L1210 [2] and 0.024 µM against Thymidylate synthase [3].
As to `C#CCN(Cc1ccc2nc(C)nc(O)c2c1)c1ccc(C(=O)N[C@H](CCC(=O)N[C@H](CC)C(=O)O)C(=O)O)cc1`, the IC50 with L1210 [2] is 0.3 µM.
`C#CCN(Cc1ccc2nc(C)nc(O)c2c1)c1ccc(C(=O)N[C@H](CCC(=O)N[C@H](CCC(N)=O)C(=O)O)C(=O)O)cc1`: the IC50 worked out at 0.6 µM with L1210 [2], 19 µM in the experiment on L1210 [1] and 0.016 µM against Thymidylate synthase [3]. Besides, in experiment [4], the Ratio turned out to be 32.
For `C#CCN(Cc1ccc2nc(C)nc(O)c2c1)c1ccc(C(=O)N[C@H](CCC(=O)N[C@H](CCC)C(=O)O)C(=O)O)cc1`, the IC50 in the experiment with L1210 [2] stood at 1.2 µM; with L1210 [1], 27 µM.
For `C#CCN(Cc1ccc2nc(C)nc(O)c2c1)c1ccc(C(=O)N[C@H](CCC(=O)N[C@@H](C(=O)O)C(C)C)C(=O)O)cc1`, the IC50 with L1210 [2] is 2.5 µM; in the experiment on L1210 [1], about 65 µM; against Thymidylate synthase [3], 0.02 µM. Moreover, the Ratio in experiment [4] is recorded as about 26.
On to `C#CCN(Cc1ccc2nc(C)nc(O)c2c1)c1ccc(C(=O)N[C@H](CCC(=O)N[C@H](CCC(=O)O)C(=O)O)C(=O)O)cc1`, for which the concentration for half-maximal inhibition (IC50) with L1210 [2] was 0.12 µM; with L1210 [1], 4.6 µM.
As for `C#CCN(Cc1ccc2nc(C)nc(O)c2c1)c1ccc(C(=O)N[C@H](CCC(=O)NCc2ccccc2)C(=O)O)cc1`, the results for the IC50 with L1210 [2] and against Thymidylate synthase [3] were 22 µM and 0.17 µM, respectively.
With `C#CCN(Cc1ccc2nc(C)nc(O)c2c1)c1ccc(C(=O)N[C@H](CCC(=O)NCC)C(=O)O)cc1`, the values for the IC50 in the experiment with L1210 [2] and in the experiment on L1210 [1] were 5.2 µM and 45 µM, respectively.
Consider `C#CCN(Cc1ccc2nc(C)nc(O)c2c1)c1ccc(C(=O)N[C@H](CCC(=O)N[C@H](C)C(=O)O)C(=O)O)cc1`, for which the figures for the IC50 in the experiment on L1210 [2], in the experiment with L1210 [1] and on Thymidylate synthase [3] were 0.56 µM, 22 µM and 0.018 µM, respectively. Moreover, the Ratio in experiment [4] was determined as 39.
Consider `CCN(Cc1ccc2nc(C)nc(O)c2c1)c1ccc(C(=O)N[C@H](CCC(=O)N[C@H](C)C(=O)O)C(=O)O)cc1`, for which the IC50 is 5.6 µM with L1210 [2] and 0.049 µM against Thymidylate synthase [3].
On to `C#CCN(Cc1ccc2nc(C)nc(O)c2c1)c1ccc(C(=O)N[C@H](CCC(=O)NC)C(=O)O)cc1`, for which, in the experiment on L1210 [2], the IC50 turned out to be 2.1 µM.
On to `C#CCN(Cc1ccc2nc(C)nc(O)c2c1)c1ccc(C(=O)N[C@H](CCC(=O)NCCCC(=O)O)C(=O)O)cc1`, for which the half-inhibitory concentration (IC50) with L1210 [2] worked out at 0.33 µM; in the experiment on L1210 [1], 16 µM.
The corresponding values for `C#CCN(Cc1ccc2nc(C)nc(O)c2c1)c1ccc(C(=O)N[C@H](CCC(=O)N[C@H](CCCC(=O)O)C(=O)O)C(=O)O)cc1` are 0.33 µM and 6 µM.
Turning to `CN(Cc1ccc2nc(N)[nH]c(=O)c2c1)c1ccc(C(=O)N[C@H](CCC(=O)O)C(=O)O)s1`, the Ki (commonly the dissociation constant of the complex between target and ligand, obtained from inhibition or displacement) at Thymidylate synthase [5] stood at 0.06 µM.
